Screening results (PubChem)
The sample as a whole holds a higher share of hits than the screen did.
XBP1 UPR activ: activators of adaptive arm of unfolded protein response (XBP1). activation, % at 20 µM. AID 463104. actives 0.33% (n = 330,000). CHO-XBP1 luciferase reporter, IRE1-XBP1 UPR activation, luminescence; percent of tunicamycin response, DMSO as zero;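 active means versus positive control, 20 µM dose yields 30% or more activation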
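Material: CHO cell line with stable XBP1 luciferase reporter; schedule: 16-18 h cell attachment at 37 °C, then 6 h compound exposure; signal: glow luminescence from Steady-Glo reagent; medium: serum-containing F12 medium, 10% FBS; benchmarks: tunicamycin 10 µg/mL and vehicle-only wells; read-out: percent activation relative to tunicamycin reference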
Jurkat NFkB inh: inhibitors of the PMA/ionomycin-induced NF-kB reporter in Jurkat cells | PMA/ionomycin-induced NF-kB luciferase reporter, luminescence | inhibition, % at 4 µM | actives 0.53% (n = 330,000); in the data active means inhibition above about 50%
CHOP inhibitor: inhibitors of CHOP induction in ER stress response | CHO-K1 CHOP-promoter luciferase, tunicamycin-induced, 15-18 h | inhibition, % at 10 µM | actives 3.8% (n = 220,000) | AID 2732;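 active means compounds that reduced the stress-induced luciferase reporter signal by more than about 70% of percent inhibition, limit read from the data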
UPR CHOP act: activators of apoptotic arm of unfolded protein response (CHOP) | activation, % at 10 µM | actives 0.34% (n = 330,000) | CHO-CHOP luciferase reporter, UPR activation, luminescence; percent of tunicamycin response over DMSO baseline;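 active means at 10 µM dose, activation of 40% or more, normalized to positive control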
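System: CHO-CHOP luciferase reporter cell line | Buffer or medium: F12 medium containing 10% fetal bovine serum | Doses: One dose, 10 µM in 0.5% DMSO | Times: 6 h compound exposure at 37 °C after overnight seeding | Signal: Luciferase luminescence | Read-out: % activation vs tunicamycin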
697 NFkB inh: lowers PMA/ionomycin-induced NF-kB signal in 697 B cells; 697 B-cell NF-kB luciferase reporter, 16 h; actives 0.33% (n = 330,000); inhibition, % at 4 µM; in the data active means inhibition above about 35%
697 NFkB conf: inhibitors of the PMA/ionomycin-induced NF-kB reporter in 697 B cells, retest; shares compounds with 697 NFkB inh; 697 B-cell NF-kB luciferase, 16 h; inhibition, % at 4 µM; actives 35% (n = 2,000); AID 449746; in the data active means inhibition mostly above about 28%, no sharp cut-off; inactive means mostly below about 22%
Large screens that a line does not name were inactive (follow-up assays come after a bar, where shown).

COC(=O)c1ccc(NC(C(=O)OC)C(C)C)c([N+](=O)[O-])c1 (configuration not stated)	none
CCOc1ccc(NC(=O)c2ccc(NC(=O)Cc3n[nH]c(=O)c4ccccc34)cc2)cc1	none
Cc1ccc(Nc2nc(N/N=C\c3ccc4c(c3)OCO4)nc(N3CCOCC3)n2)cc1	697 NFkB inh 56 | 697 NFkB conf 42
COc1ccc(/C=C2\SC(=S)N(CCC(=O)Nc3cccc(O)c3)C2=O)cc1	697 NFkB inh 47.0 (no result: CHOP inhibitor) | 697 NFkB conf 53.9
Cc1ccc(C(=O)NNC(=S)NC(=O)c2ccccc2)cc1	none (no result: CHOP inhibitor)
O=C(Nc1ccc(N2CCCCC2)c(S(=O)(=O)Nc2ccccc2Cl)c1)c1cccnc1	none (no result: CHOP inhibitor)
COc1cc(CC(=O)OCC(=O)Nc2cccc([N+](=O)[O-])c2)cc(OC)c1OC	none
CCn1c(=O)c2cc(C(=O)N3CCCC3)sc2c2ccccc21	697 NFkB inh 53 | 697 NFkB conf 32
c1ccc(CNc2ccc3ccccc3n2)nc1	none | 697 NFkB conf inactive
O=C(COc1ccccc1[N+](=O)[O-])Nc1ccc(NC(=O)c2cc3ccccc3o2)cc1	none
CCOC(=O)NC(NCc1cccc(C(F)(F)F)c1)(C(F)(F)F)C(F)(F)F	none
CCn1c(=S)[nH]c2cc(S(=O)(=O)N3CCCCC3)ccc21	697 NFkB inh 35.9 | 697 NFkB conf 29.7
Cc1ccc(NC(=O)CCNC(=O)c2ccco2)cc1Cl	none (no result: CHOP inhibitor)
Cc1ccc(S(=O)(=O)NC(=O)Nc2ccc(OC(F)F)cc2)cc1	none
CCOC(=O)c1c(-c2ccc(C)cc2)csc1NC(=O)c1cc2ccccc2oc1=O	none (no result: CHOP inhibitor)
O=C(NCc1ccccc1)C1CCN(S(=O)(=O)N2CCOCC2)CC1	697 NFkB inh 41 | 697 NFkB conf inactive
CC(NC(=O)COC(=O)CN1C(=O)C2CCCCC2C1=O)c1ccccc1 (configuration not stated)	none (no result: CHOP inhibitor)
COc1ccccc1C(=O)NC(=S)Nc1cccnc1Cl	none (no result: CHOP inhibitor) | 697 NFkB conf inactive
Nc1cc(-c2ccccc2)nn1S(=O)(=O)c1ccc(F)cc1	none
CCCOc1ccc(N2C(=O)CC(N(CCOC34CC5CC(CC(C5)C3)C4)C(C)=O)C2=O)cc1 (configuration not stated)	none
COc1ccc(C(=O)Nc2cccc(NC(=O)c3ccc(OC)c(OC)c3)n2)cc1OC	697 NFkB inh 39 (no result: CHOP inhibitor) | 697 NFkB conf 47
CCN(CC)C(=O)Oc1ccc2ccccc2c1Br	none | 697 NFkB conf inactive
COc1ccc(-c2nc(CS(=O)(=O)CC(=O)NC3CCC(C)CC3)c(C)o2)cc1 (configuration not stated)	none (no result: CHOP inhibitor)
CC(=O)c1cccc(S(=O)(=O)NCCC(=O)O)c1	none
COc1cccc(C(=O)Cn2c(=N)n(C)c3ccccc32)c1	none | 697 NFkB conf inactive
Cc1ccc(NC(=O)C2CCC(CNc3c(N4CCC(C)CC4)c(=O)c3=O)CC2)cc1F (configuration not stated)	697 NFkB inh 47.5 | 697 NFkB conf 32.8
Cc1ccc(S(=O)(=O)NCCC(=O)N2CCC(C)CC2)cc1	none (no result: CHOP inhibitor)
O=C(NCCCN1CCOCC1)C(=O)N/N=C/c1cccc2ccccc12	697 NFkB inh 40 | 697 NFkB conf 38
Cc1sc2ncnc(SCC(=O)NCC(C)C)c2c1C	none
COc1ccc(/C=C2\SC(=S)N(CCC(=O)Nc3ccc(C(=O)O)cc3)C2=O)cc1	697 NFkB inh 43.6 (no result: CHOP inhibitor) | 697 NFkB conf 59.8
COCc1nnc(NC(=O)C2CC(=O)N(C3CCCC3)C2)s1 (configuration not stated)	none (no result: CHOP inhibitor)
COc1ccc(NC(=O)CN(C)C(=O)Cc2n[nH]c(=O)c3ccccc23)cc1	none (no result: CHOP inhibitor)
COc1ccc(-c2noc(N3CCC(C(=O)Nc4ccccc4Cl)CC3)n2)cc1	697 NFkB inh 39 (no result: CHOP inhibitor) | 697 NFkB conf inactive
COc1ccc(-n2nc([N+](=O)[O-])c(=NCCC3=CCCCC3)n2O)cc1	none
Cc1ccc(C(=O)Oc2oc(-c3ccccc3)nc2C=Nc2ccc(N(C)C)cc2)cc1	697 NFkB inh 35 | 697 NFkB conf inactive
Cc1nn(-c2ccc(F)cc2)c(C)c1NS(=O)(=O)c1ccc(Cl)cc1	none
CCCCN(C)CCN1C(=O)C2C(C(=O)Nc3ccc(C)cc3)C3C=CC2(O3)C1C(=O)NC1CCCCC1 (configuration not stated)	none (no result: CHOP inhibitor)
COc1ccc(Cn2c(C3CC3)nc3ccc(NC(C)=O)cc3c2=O)cc1	none | 697 NFkB conf inactive
CC(C)CC(=O)N/C(N)=N/c1nc2ccccc2o1	none
Cc1ccc(CNC(=O)CN2CCN(c3ccc(F)cc3)CC2)cc1	none (no result: CHOP inhibitor)
O=C(COc1ccc2c3c(c(=O)oc2c1)CCC3)NCCCN1CCCC1=O	none (no result: CHOP inhibitor)
O=C(COc1ccc(S(=O)(=O)N2CCCC2)cc1)N1CCCC1	none (no result: CHOP inhibitor)
Cn1ncc2c(Nc3ccc(-c4ccccc4)cc3)ncnc21	none (no result: CHOP inhibitor) | 697 NFkB conf inactive
OCCNCc1cc(Br)ccc1OCc1ccc(Cl)cc1	none
CCc1ccc(/C=C2/SC(=S)N(CCC(=O)Nc3cccc(C(=O)O)c3)C2=O)cc1	697 NFkB inh 49.7 (no result: CHOP inhibitor) | 697 NFkB conf 58.9
CC(=O)N1CC(C)Sc2ccc(S(=O)(=O)NC(C)c3ccccc3)cc21 (configuration not stated)	none (no result: CHOP inhibitor)
CCOc1cc(-c2nc3ccccn3c2NCC2CCCO2)ccc1O (configuration not stated)	none
Cc1ccc(C(=O)Nc2ccc(Cl)cn2)cc1	none (no result: CHOP inhibitor)
Cc1ccc(-c2cnn3c(N4CCOCC4)cc(C)nc23)cc1	none (no result: CHOP inhibitor) | 697 NFkB conf inactive
Cc1ccc(CSCCNC(=O)c2ccc(NS(C)(=O)=O)cc2)cc1	697 NFkB inh 36 | 697 NFkB conf inactive
COc1ccc(-c2cc(-c3ccccc3)c(C#N)c(S(C)=O)n2)cc1 (configuration not stated)	697 NFkB inh 37 | 697 NFkB conf inactive
O=C1N[C@@H](Cc2cn(S(=O)(=O)c3ccccc3)c3ccccc23)C(=O)N[C@H]1Cc1ccccc1	697 NFkB inh 37.6 (no result: CHOP inhibitor) | 697 NFkB conf inactive
CC(=O)Nc1cccc(C(=O)/C=C/c2ccc(/C=C/C(=O)c3cccc(NC(C)=O)c3)cc2)c1	UPR CHOP act 83.0 | 697 NFkB conf inactive
Cc1ccc(-c2nc3ccccc3s2)cc1NC(=S)NC(=O)c1ccccc1	none
CC(C)CCNC(=O)CCCOc1cc(=O)n(C)c2ccccc12	697 NFkB inh 52 | 697 NFkB conf 55
COc1ccc(/C=C2/SC(=S)N(CCC(=O)O)C2=O)cc1	CHOP inhibitor 84.3, 697 NFkB inh 74.3 | 697 NFkB conf 75.2
C[C@H](CO)N1C[C@H](C)[C@@H](CN(C)Cc2ccncc2)Oc2c(NC(=O)Cc3ccccc3)cccc2C1=O	none (no result: CHOP inhibitor)
CCN(CC)S(=O)(=O)c1ccc(C)c(NC(=S)N2CCN(c3ccccn3)CC2)c1	none (no result: CHOP inhibitor)
CC(=O)NC(Cc1ccccc1)C(=O)N1CCN(C(=S)NCC(C)C)CC1 (configuration not stated)	none
COc1ccc2nc(N3C(=O)C(O)=C(C(=O)c4ccco4)C3c3ccc(C)o3)sc2c1 (configuration not stated)	none (no result: CHOP inhibitor)
COc1ccccc1C1CC(c2cccs2)=NN1C(=O)CCC(=O)O (configuration not stated)	none (no result: CHOP inhibitor)
